For six compounds, CC50 results are on record in PubChem BioAssay AID504477 (NMMLSC, 2011).

Each structure is given as a SMILES string. Activity calls are given as the source filed them.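 Rule for the calls: active = compounds whose self-toxic dose exceeds tenfold the dose that restores mitoxantrone killing of resistant cells; inactive = the rest.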

The subject of this assay is Igrov ABCG2 cells + mitoxantrone, trypan blue viability, 3 d. As to the kind of experiment: ABCG2-mediated mitoxantrone resistance reversal, SAR follow-up, Igrove cells, trypan blue, SAR set 2 (AID 504477). The procedure, abridged: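 Technique: trypan blue counts by light microscopy; test system: ABCG2-expressing Igrove cells; quantity: 100,000 cells per mL; doses: test compound concentration series […] 1-100 µM; evaluation: compound level halving cell viability; times: compound exposure 3 days; probe or stimulus: mitoxantrone selective agent at one fixed concentration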
For `CC(=O)N1CCN(c2cc(-c3ccco3)nc3cc(-c4cccc(Cl)c4)nn23)CC1`, the CC50 was > 100 µM.
In the case of `COc1ccc(-c2cc3nc(-c4ccco4)cc(N4CCN(C(=O)c5ccoc5)CC4)n3n2)cc1` it was > 100 µM; in that of `COc1cccc(-c2cc3nc(-c4ccco4)cc(N4CCN(C(C)=O)CC4)n3n2)c1`, > 100 µM.
To `O=C(c1ccoc1)N1CCN(c2cc(-c3ccco3)nc3cc(-c4ccco4)nn23)CC1` belongs > 100 µM.
In the case of `CC(=O)N1CCN(c2cc(-c3ccco3)nc3cc(-c4ccccc4)nn23)CC1` it was > 100 µM; in that of `COc1ccccc1-c1cc(N2CCN(C(=O)c3ccoc3)CC2)n2nc(-c3ccccc3)cc2n1`, > 7.62 µM (inactive).
